# Compound activity as filed in PubChem BioAssay.
# Only some compounds are listed: those with a hit (about 5.1% of all), similar ones and a draw of the others.
# NF-kB expr up – compounds increasing NF-kB expression in human neuronal cells | actives 1.6% (n = 190,000) | NF-kB reporter expression; hits give high values | AID 1239 | fold change at 12.5 µM; in the data active = fold change above about 3.3
# STAT1 inh – inhibitors of IFN-gamma induced STAT1 signaling | NIH 3T3 STAT1-luciferase reporter, luminescence | inhibition, % at 5.5 µM | actives 0.35% (n = 200,000) | AID 920;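 active = inhibition above a set limit, the mean inhibition across all tested compounds plus 3 SD, cut at about 34% in these data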;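 note: 0% = IFN-gamma with DMSO and 100% = IFN-gamma with 300 µM nifuroxazide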
# STAT3 blocker – inhibitors of IL-6 induced STAT3 signaling; actives 0.89% (n = 190,000); U3A cells, IL-6 STAT3-luciferase reporter, luminescence; host cell line lacks STAT1; inhibition, % at 5.5 µM;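 active = inhibition above the mean inhibition across all screened compounds plus 3 SD, cut at about 44% in these data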;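 note: 0% = DMSO only wells and 100% = 100 µM nifuroxazide control wells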
# APP 5'UTR act – activates APP 5'UTR luciferase reporter. SH-SY5Y APP 5'UTR luciferase reporter, luminescence; zero percent = DMSO vehicle wells. activation, % at 2 µM. actives 1% (n = 190,000). AID 1276;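 active = activation above a set limit, based on mean plus 3 SD of controls, cut at about 140% in these data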
# STAT3 activator – activators of IL-6 induced STAT3 signaling; U3A cells, IL-6 STAT3-luciferase reporter, luminescence; 100% = signal with IL-6 EC80 alone; activation (% of control), % at 5.6 µM; actives 0.91% (n = 190,000); AID 871;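 active = activation above the screen-wide mean of compound activation plus 3 SD, cut at about 130% in these data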;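 note: 0% = background luminescence of wells with medium and substrate only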
#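 system = STAT3-luciferase reporter U3A cells | reagent = IL-6 stimulus at 33 ng/mL final | timing = 1 h compound pre-exposure, 6 h IL-6 stimulation, 37 °C | measured by = luminescence | evaluation = % activation versus median of IL-6-stimulated wells | control set = IL-6-only wells as 100% reference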
# STAT1 act – increases IFN-gamma driven STAT1 reporter signal | NIH 3T3 STAT1-luciferase reporter, luminescence; 100% = IFN-gamma alone, no compound | activation (% of control), % at 5.5 µM | actives 2.6% (n = 200,000);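 active = activation above the screen-wide mean activation plus 3 SD, cut at about 130% in these data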;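 note: raw ratio to IFN-gamma control signal so 100% means no change and 0% no light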
# STAT1 act conf – confirmation of STAT1 signaling activators | shares compounds with STAT1 act | NIH 3T3 STAT1-luciferase reporter, IFN-gamma potentiation, luminescence; 100% = IFN-gamma EC80 alone, no compound | activation (% of control), % at 5.7 µM | actives 97% (n = 1,200) | AID 1262;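 active = activation above a set limit carried over from the earlier primary STAT1 screen, cut at about 140% in these data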;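 note: simple ratio to median IFN-gamma plus DMSO wells so 0% means no light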
# NFkB act – NF-kappaB activation in STAT1 activator counter-screen; shares compounds with STAT1 act; HEK293T NF-kB luciferase reporter, TNF-alpha stimulated, luminescence; 100% = TNF-alpha with vehicle only; activation (% of control), % at 5.7 µM; actives 43% (n = 1,200); AID 1306;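 active = activation above the mean of solvent-only control wells plus 3 SD, set per campaign, cut at about 130% in these data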;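 note: TNF-alpha given at a submaximal dose yielding about 80% of full reporter signal; values are well signal over median control so 100% means no change and 0% no light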
# STAT3 act 2 – human STAT3 activation in STAT1 activator counter-screen; actives 46% (n = 1,200); shares compounds with STAT1 act; activation (% of control), % at 5.7 µM; AID 1316; U3A cells STAT3-luciferase reporter, IL-6, luminescence; cells lack STAT1; 100 = IL-6 alone, no compound effect;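 active = activation above the solvent-only control well mean plus 3 SD, set per plate batch, cut at about 110% in these data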;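 note: 0% = no luminescence and 100% = median IL-6 plus DMSO wells; higher means more STAT3 reporter activation so hits are non-selective activators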
# * = called active by the depositor; . = no result given.
SMILES,NF-kB expr up,STAT1 inh,STAT3 blocker,APP 5'UTR act,STAT3 activator,STAT1 act,STAT1 act conf,NFkB act,STAT3 act 2
COC(=O)c1cn[nH]c1NC(=S)Nc1ccccc1C,1.7,-56,-2,-2,106,151*,169*,129,117*
CCN1C(=O)CC(N2CCC(C(=O)N3CCOCC3)CC2)C1=O (stereo not drawn),1.1,-5,4,-3,100,105,.,.,.
O=C(CCS(=O)(=O)c1ccccc1)NC12CC3CC(CC(C3)C1)C2,2.8,-58,-16,-3,113,151*,184*,133*,128*
O=C(/C=C/Nc1ccc(F)cc1)c1ccc(Br)cc1,.,-78,22,135,86,172*,218*,132,104
CC(=O)c1cccc(NC(=S)NC(=O)c2cccc(C)c2)c1,3.7*,-64,-1,102,101,157*,178*,126,105
O=C(CSc1ccccn1)Nc1ccc2c(c1)C(=O)c1ccccc1C2=O,1.1,-19,-1,83,99,120,.,.,.
CN(C)CCNc1ncnc2c1cnn2-c1ccc(Cl)cc1,2.3,-19,3,92,105,118,.,.,.
CCc1nnc(NC(=O)C2Cc3ccccc3CN2S(=O)(=O)CC)s1 (stereo not drawn),1.3,1,17,4,90,100,.,.,.
CCOc1ccc(/C=N/N(C)c2ccccc2)cc1OC,4.9*,-69,4,88,103,163*,187*,142*,109
COc1ccc(N(/N=C2\Sc3ccccc3C2=O)C(C)=O)cc1,4.8*,-55,6,172*,100,151*,191*,123,110
CC(C)(O)C#Cc1ccc(C(=O)N2CCCC2C(=O)O)s1 (stereo not drawn),1,-3,-4,-10,106,106,.,.,.
N#C/C(=C\c1cccnc1)c1nc2c(s1)CCCC2,4.2*,-71,-4,147*,105,165*,185*,133,102
CCCCNC(=O)CCCCCn1c(=O)[nH]c2cc(C(=O)OC)ccc2c1=O,1.2,-2,-3,-7,108,102,.,.,.
Cc1ccc(NC(=S)c2nc3ccccc3[nH]2)c(C)c1,3.2,-77,13,133,87,169*,191*,122,113*
Cc1nc(Nc2ccccc2)sc1-c1ccccc1,8.8*,-104,15,187*,90,193*,242*,130,107
O=c1[nH]c2cc3c(cc2cc1CN(Cc1ccco1)C(=S)NCC1CCCO1)OCCO3 (stereo not drawn),0.78,2,-3,-9,108,98,.,.,.
O=C(Nc1cccnc1)c1cc2c(ccc3ccccc32)o1,5.3*,-85,27,220*,80,177*,260*,144*,111*
CCc1ccc(NC(=O)c2ccccc2Br)cc1,4.2*,-64,6,130,100,155*,177*,138*,103
Cc1cc(/C=N/NC(N)=S)c(C)n1-c1cccc(Cl)c1,1.1,-1,11,-8,97,99,.,.,.
CCOc1ccc(/C=N/Nc2ccccn2)cc1OC,1.1,-65,-5,50,108,155*,154*,119,105
Cc1cnc(Nc2nc3ccccc3o2)nc1C(=O)Nc1cccc(C(F)(F)F)c1,1.2,-2,2,-5,98,102,.,.,.
COc1ccc(C(=O)Nn2c(SCC(=O)c3ccc(Cl)cc3)nc3ccccc3c2=O)cc1,0.78,16,26,132,82,86,.,.,.
CCc1c(C)[nH]c(C(=O)OCc2ccccc2)c1C,2.5,-59,7,24,98,152*,146*,118,92
C/C(=N/NC(=O)c1ccoc1C)c1cccc(NC(=O)C(F)(F)F)c1,1.6,-63,-6,52,106,156*,116,109,96
Nc1c2c(=O)oc(-c3ccccc3)cc2nn1-c1ccccc1,3.3*,-87,4,150*,105,177*,203*,132,109
SMILES,NF-kB expr up,STAT1 inh,STAT3 blocker,APP 5'UTR act,STAT3 activator,STAT1 act,STAT1 act conf,NFkB act,STAT3 act 2
COC(=O)CSc1nc2ccc(C)cc2cc1C#N,11*,-61,19,119,88,153*,275*,152*,108
Cc1ccc(-n2nc3ccc(NC(=O)c4ccc5c(c4)OCO5)cc3n2)cc1,1.2,-4,-8,8,109,104,.,.,.
C/C(=N\NC(=O)c1c[nH]c2ccccc12)c1ccccn1,0.92,-64,12,-47,96,157*,198*,120,105
CC(=O)c1cccc(Nc2nc(-c3ccccc3)cs2)c1,4.8*,-74,3,170*,106,168*,230*,152*,112*
CN(CCOc1cccc(C(F)(F)F)c1)Cc1ccccc1,1.1,-5,4,-2,104,103,.,.,.
O=[N+]([O-])c1cccc(-c2nnc(-c3ccccc3)o2)c1,3,-60,6,115,99,153*,161*,121,100
Cc1ccc(C)c(OCCOCCN2CCOCC2)c1,1.2,-6,3,4,101,106,.,.,.
Nc1ccc(NC(=O)c2cccs2)cc1,1.2,-7,4,-9,101,105,.,.,.
COCCNC(=O)Cn1c(=O)n(CCCCCC(=O)NCc2ccc3c(c2)OCO3)c(=O)c2sccc21,0.97,-6,-5,-6,105,106,.,.,.
O=C(Nc1ccc2c(c1)nc1n2CCN(Cc2ccccc2)C1)NC1CCCCC1,1,-2,10,4,94,102,.,.,.
O=C(O)c1ccc(-c2nc(-c3ccccc3)cs2)cc1,2.3,-61,-11,89,114,157*,179*,126,129*
c1ccc(CSc2ccc(-c3cccs3)nn2)cc1,4.8*,-72,11,124,92,165*,184*,134*,99
O=C(O)CSc1cnc2ccccc2n1,1.2,-8,-35,6,130,107,.,.,.
CC(/C=C/c1ccccc1)=N\NC(=O)c1ccc(Br)cc1,2.7,6,13,-13,90,93,.,.,.
CC(=O)c1cnc(SCc2ccc(Cl)cc2)nc1C,4.7*,-115,9,10,97,202*,172*,111,101
O=C(Nc1nc2ccccc2[nH]1)C1CCC1,0.95,-33,-6,38,109,127,.,.,.
